# Legend:
# [1] = system: Priestia megaterium; assay: Antimicrobial activity against Bacillus megaterium ATCC 9885 after 24 hrs by agar well diffusion method; format: functional
# Procedure, shortened: (§1)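 Agar well diffusion. Inocula of 100 µL: bacteria 1 × 10^8 CFU/mL on nutrient agar, yeast 1 × 10^6 CFU/mL on Sabouraud dextrose agar, fungi 1 × 10^4 spore/mL on potato dextrose agar. 10 mm wells received 100 µL of compound at 100 mg/mL in DMSO. Bacteria incubated 24 h at 37 °C, fungi 48 h at 28 °C. Controls were DMSO, ciprofloxacin 50 µg/mL and ketoconazole 50 µg/mL. Inhibition zone diameter in mm, scored N.A. to ++++, average of triplicates.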
# [2] = system: Escherichia coli; assay: Antimicrobial activity against Escherichia coli ATCC 25922 after 24 hrs by two fold serial dilution technique; format: functional; conditions: ATCC 25922, 24 h
# Procedure, shortened: (§2)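 Tested only compounds giving inhibition zones ≥ 16 mm, by two-fold serial dilution in nutrient broth. Final concentrations were […], 175, 87.5, 43.8 and 21.9 µg/mL. Each 5 mL tube received 0.1 mL inoculum of about 1 × 10^8 CFU/mL and was incubated 24 h at 37 °C. MIC was the lowest concentration with no growth.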
# [3] = system: Candida albicans; assay: Antimicrobial activity against Candida albicans NRRL Y-477 after 48 hrs by agar well diffusion method; format: functional; procedure, shortened: as §1
# [4] = system: Pseudomonas aeruginosa; assay: Antimicrobial activity against Pseudomonas aeruginosa ATCC 27953 after 24 hrs by two fold serial dilution technique; format: functional; conditions: ATCC 27953, 24 h; procedure, shortened: as §2
# [5] = Cytotoxicity against mouse EAC cells assessed as cell viability using trypan blue staining after 2 hrs by hemocytometer analysis; format: functional, cell-based; conditions: Ehrlich
# [6] = system: Aspergillus niger; assay: Antimicrobial activity against Aspergillus niger after 48 hrs by agar well diffusion method; format: functional; procedure, shortened: as §1
# [7] = system: Bacillus subtilis; assay: Antimicrobial activity against Bacillus subtilis ATCC 6633 after 24 hrs by two fold serial dilution technique; format: functional; conditions: ATCC 6633, 24 h; procedure, shortened: as §2
# [8] = system: Pseudomonas aeruginosa; assay: Antimicrobial activity against Pseudomonas aeruginosa ATCC 27953 after 24 hrs by agar well diffusion method; format: functional; procedure, shortened: as §1
# [9] = system: Bacillus subtilis; assay: Antimicrobial activity against Bacillus subtilis ATCC 6633 after 24 hrs by agar well diffusion method; format: functional; procedure, shortened: as §1
# [10] = system: Staphylococcus aureus; assay: Antimicrobial activity against Staphylococcus aureus ATCC 29213 after 24 hrs by two fold serial dilution technique; format: functional; conditions: ATCC 29213, 24 h; procedure, shortened: as §2
# [11] = system: Escherichia coli; assay: Antimicrobial activity against Escherichia coli ATCC 25922 after 24 hrs by agar well diffusion method; format: functional; procedure, shortened: as §1
# [12] = system: Staphylococcus aureus; assay: Antimicrobial activity against Staphylococcus aureus ATCC 29213 after 24 hrs by agar well diffusion method; format: functional; procedure, shortened: as §1
# [13] = Antioxidant activity assessed as ABTS radical scavenging activity at 2 mM; format: functional
# Procedure, shortened: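 ABTS (60 µM, 2 mL) was oxidized with MnO2 (25 mg/mL, 3 mL) in 0.1 M phosphate buffer pH 7, then centrifuged and filtered, with A734 adjusted to about 0.5. 50 µL of 2 mM compound in MeOH/phosphate buffer (1:1) was added. Colour loss expressed as % inhibition. L-ascorbic acid was the standard; blank and negative controls used MeOH/buffer.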
# [14] = system: Klebsiella pneumoniae; assay: Antimicrobial activity against Klebsiella pneumoniae ATCC 13883 after 24 hrs by agar well diffusion method; format: functional; procedure, shortened: as §1
# [15] = system: Priestia megaterium; assay: Antimicrobial activity against Bacillus megaterium ATCC 9885 after 24 hrs by two fold serial dilution technique; format: functional; conditions: ATCC 9885, 24 h; procedure, shortened: as §2
# [16] = Antioxidant activity in rat erythrocytes assessed as inhibition of peroxyl radicals-induced hemolysis at 2 mM after 2 hrs; format: functional; conditions: Erythrocyte, read-out: INH
# Procedure, shortened: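 Rat blood from cardiac puncture, heparinized. Erythrocytes were washed three times in 0.15 M NaCl. A 10% suspension in PBS pH 7.4 was mixed with an equal volume of 200 mM AAPH in PBS containing sample, then shaken at 37 °C for 2 h. Mixture diluted with 8 volumes of PBS and centrifuged; supernatant A540 compared with a water-lysed sample for complete hemolysis. L-ascorbic acid was the positive control. Mean ± SD.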
# [17] = system: Klebsiella pneumoniae; assay: Antimicrobial activity against Klebsiella pneumoniae ATCC 13883 after 24 hrs by two fold serial dilution technique; format: functional; conditions: ATCC 13883, 24 h; procedure, shortened: as §2
SMILES,diameter of the inhibition zone (DIZ) [1],MIC [2],diameter of the inhibition zone (DIZ) [3],MIC [4],IC50 [5],diameter of the inhibition zone (DIZ) [6],MIC [7],diameter of the inhibition zone (DIZ) [8],diameter of the inhibition zone (DIZ) [9],MIC [10],diameter of the inhibition zone (DIZ) [11],diameter of the inhibition zone (DIZ) [12],inhibition [13],diameter of the inhibition zone (DIZ) [14],MIC [15],percent hemolysis at 2000 µM [16],MIC [17]
C/C(=N\NC(=O)/C(C#N)=C\c1ccc(F)cc1)c1nc(-c2ccccc2)[nH]c1C,>=21 mm,21.9 µg/mL,<=4 mm,21.9 µg/mL,85.2 µg/mL,<=4 mm,43.8 µg/mL,16 mm,16 mm,21.9 µg/mL,16 mm,>=21 mm,68.6%,10 mm,21.9 µg/mL,0.86%,
C/C(=N\N=C1\N=C(c2ccccc2)CS1)c1nc(-c2ccccc2)[nH]c1C,<=4 mm,,<=4 mm,,19.5 µg/mL,<=4 mm,43.8 µg/mL,10 mm,16 mm,29.1 µg/mL,10 mm,16 mm,79.3%,10 mm,,2.75%,
O=C(O)c1cn(C2CC2)c2cc(N3CCNCC3)c(F)cc2c1=O [CIPROFLOXACIN],16 mm,21.9 µg/mL,<=4 mm,10.9 µg/mL,,<=4 mm,10.9 µg/mL,>=21 mm,>=21 mm,21.9 µg/mL,16 mm,16 mm,,>=21 mm,21.9 µg/mL,,10.9 µg/mL
C/C(=N\N=C1\NC(=O)CS1)c1nc(-c2ccccc2)[nH]c1C,<=4 mm,,<=4 mm,,,<=4 mm,43.8 µg/mL,<=4 mm,16 mm,43.8 µg/mL,<=4 mm,16 mm,,16 mm,,,21.9 µg/mL
C/C(=N\NC(N)=S)c1nc(-c2ccccc2)[nH]c1C,10 mm,,<=4 mm,,4.18 µg/mL,<=4 mm,87.5 µg/mL,<=4 mm,16 mm,,<=4 mm,5 mm,60.2%,10 mm,,2.45%,

# From ChEMBL document CHEMBL1770090, “Synthesis, antimicrobial, antioxidant, anti-hemolytic and cytotoxic evaluation of new imidazole-based heterocycles” (Eur J Med Chem, 2011)
